Test results: ChEMBL document CHEMBL1949596, “Chromophenazines from the terrestrial Streptomyces sp. Ank 315” (2012)
Activity calls are given as the source filed them. The calls are words filed in the database; no cut-off is given here.

Experiments:
Bacillus subtilis = assay: Antimicrobial activity against Bacillus subtilis by agar diffusion method; type: functional
Outline: (§1)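 Pure compounds applied to paper disks at 40 μg/disk and tested by agar diffusion against Bacillus subtilis, Escherichia coli, Staphylococcus aureus and the fungus Mucor miehei (Tü284). Activity was read from the agar plates.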

Rhizomucor miehei = assay: Antimicrobial activity against Mucor miehei by agar diffusion method; type: functional; outline: as §1
Escherichia coli = assay: Antimicrobial activity against Escherichia coli by agar diffusion method; type: functional; outline: as §1
Staphylococcus aureus = assay: Antimicrobial activity against Staphylococcus aureus by agar diffusion method; type: functional, organism-based; outline: as §1

Row | SMILES | Activity (Bacillus subtilis) | Activity (Rhizomucor miehei) | Activity (Escherichia coli) | Activity (Staphylococcus aureus) | inhibition zone (IZ) (Bacillus subtilis) | inhibition zone (IZ) (Rhizomucor miehei) | inhibition zone (IZ) (Escherichia coli)
1 | CC(C)=CCc1cc(=O)cc2n(C)c3cccc(C(=O)O)c3nc1-2 | inactive | inactive | inactive | inactive | – | – | –
2 | CC(C)=CCn1c2cc(=O)c3cc(C)ccc3c-2nc2c(C(=O)O)cccc21 | inactive | inactive | inactive | inactive | – | – | –
3 | CC(C)=CCN1c2cc(C(=O)c3ccccc3)ccc2Nc2c(C(N)=O)cc(C(=O)c3ccccc3)cc21 | inactive | inactive | inactive | inactive | – | – | –
4 | CC(C)=CCn1c2cc(=O)ccc-2nc2c(C(N)=O)cccc21 | inactive | inactive | inactive | inactive | – | – | –
5 | CC(C)=CCn1c2cc(=O)c3cc(C)ccc3c-2nc2ccccc21 | inactive | inactive | inactive | inactive | – | – | –
6 | CC(C)=CCN1c2ccccc2Nc2c(C(=O)O)cc(C(=O)c3ccccc3)cc21 [CHROMOPHENAZINE D] | – | – | – | – | 10 mm | 10 mm | 10 mm
